In ChEMBL document CHEMBL2040754, “Regioselective reaction: synthesis, characterization and pharmacological activity of some new Mannich and Schiff bases containing sydnone” (2012):

Legend:
Type in all cases: functional
Rattus norvegicus [1] = experiment: Antiinflammatory activity in Wistar albino rat assessed as reduction of carrageenan-induced paw edema at 20 mg/kg, po measured after 2 hrs by plethysmometer; parameters: scale not given: the % may be the effect or the level left
In short: (§1)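 Rats 150e200 g dosed orally with test suspension 20 mg/kg, control given 1 mL of 1% carboxymethyl cellulose suspension. After 30 min, 0.1 mL of 1% carrageenan in normal saline injected subcutaneously into the sub-plantar region of the right hind paw. Paw volume read by plethysmometer at 0 h, 30, 60 and 120 min. Data as mean, one-way ANOVA then Dunnett's t-test.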

Rattus norvegicus [2] = experiment: Analgesic activity in Wistar albino rat assessed as thermal-stimulus induced tail flick latency time at 20 mg/kg measured after 30 mins (reference value: 3.23 +/- 0.005 secs)
Rattus norvegicus [3] = experiment: Antiinflammatory activity in Wistar albino rat assessed as reduction of carrageenan-induced paw edema at 20 mg/kg, po measured after 30 mins by plethysmometer; parameters: scale not given: the % may be the effect or the level left; in short: as §1
Rattus norvegicus [4] = experiment: Analgesic activity in Wistar albino rat assessed as thermal-stimulus induced tail flick latency time at 20 mg/kg measured after 60 mins (reference value: 3.34 +/- 0.005 secs)
Rattus norvegicus [5] = experiment: Analgesic activity in Wistar albino rat assessed as thermal-stimulus induced tail flick latency time at 20 mg/kg measured after 90 mins (reference value: 3.25 +/- 0.005 secs)
Rattus norvegicus [6] = experiment: Antiinflammatory activity in Wistar albino rat assessed as reduction of carrageenan-induced paw edema at 20 mg/kg, po measured after 1 hr by plethysmometer; parameters: scale not given: the % may be the effect or the level left; in short: as §1

Structure (SMILES): CC(C)Cc1ccc(C(C)c2n[nH]c(=S)n2/N=C/c2c([O-])on[n+]2-c2ccccc2)cc1 (centres undefined)
- Activity (Rattus norvegicus [1]): 50.2%
- Time (Rattus norvegicus [2]): 5.76 s
- Activity (Rattus norvegicus [3]): 32.9%
- Time (Rattus norvegicus [4]): 6.24 s
- Time (Rattus norvegicus [5]): 6.6 s
- Activity (Rattus norvegicus [6]): 39.4%

Structure (SMILES): Cc1ccc(-[n+]2noc([O-])c2/C=N/n2c(C(C)c3ccc(CC(C)C)cc3)n[nH]c2=S)cc1 (centres undefined)
- Activity (Rattus norvegicus [1]): 55.4%
- Time (Rattus norvegicus [2]): 4.99 s
- Activity (Rattus norvegicus [3]): 39.2%
- Time (Rattus norvegicus [4]): 6.11 s
- Time (Rattus norvegicus [5]): 6.92 s
- Activity (Rattus norvegicus [6]): 46.9%

Structure (SMILES): COc1ccc(-[n+]2noc([O-])c2/C=N/n2c(C(C)c3ccc(CC(C)C)cc3)n[nH]c2=S)cc1 (centres undefined)
- Activity (Rattus norvegicus [1]): 64%
- Time (Rattus norvegicus [2]): 5.41 s
- Activity (Rattus norvegicus [3]): 48.6%
- Time (Rattus norvegicus [4]): 6.3 s
- Time (Rattus norvegicus [5]): 7.23 s
- Activity (Rattus norvegicus [6]): 55.2%

Structure (SMILES): CC(C)Cc1ccc(C(C)c2nn(CN3CCOCC3)c(=S)n2/N=C/c2c([O-])on[n+]2-c2ccccc2)cc1 (centres undefined)
- Activity (Rattus norvegicus [1]): 65.3%
- Time (Rattus norvegicus [2]): 4.92 s
- Activity (Rattus norvegicus [3]): 43.7%
- Time (Rattus norvegicus [4]): 6.1 s
- Time (Rattus norvegicus [5]): 6.9 s
- Activity (Rattus norvegicus [6]): 55.3%

Structure (SMILES): CC(C)Cc1ccc(C(C)c2nn(CN3CCCCC3)c(=S)n2/N=C/c2c([O-])on[n+]2-c2ccccc2)cc1 (centres undefined)
- Activity (Rattus norvegicus [1]): 67.9%
- Time (Rattus norvegicus [2]): 4.56 s
- Activity (Rattus norvegicus [3]): 45%
- Time (Rattus norvegicus [4]): 5.73 s
- Time (Rattus norvegicus [5]): 6.8 s
- Activity (Rattus norvegicus [6]): 56.1%

Structure (SMILES): CCN1CCN(Cn2nc(C(C)c3ccc(CC(C)C)cc3)n(/N=C/c3c([O-])on[n+]3-c3ccccc3)c2=S)CC1 (centres undefined)
- Activity (Rattus norvegicus [1]): 54.5%
- Time (Rattus norvegicus [2]): 4.4 s
- Activity (Rattus norvegicus [3]): 38.7%
- Time (Rattus norvegicus [4]): 5.39 s
- Time (Rattus norvegicus [5]): 6.41 s
- Activity (Rattus norvegicus [6]): 46.9%

Structure (SMILES): CC(C)Cc1ccc(C(C)c2nn(CN3CCN(c4ccccc4)CC3)c(=S)n2/N=C/c2c([O-])on[n+]2-c2ccccc2)cc1 (centres undefined)
- Activity (Rattus norvegicus [1]): 38.5%
- Time (Rattus norvegicus [2]): 4.19 s
- Activity (Rattus norvegicus [3]): 27.9%
- Time (Rattus norvegicus [4]): 5.03 s
- Time (Rattus norvegicus [5]): 6.05 s
- Activity (Rattus norvegicus [6]): 34.2%

Structure (SMILES): Cc1ccc(-[n+]2noc([O-])c2/C=N/n2c(C(C)c3ccc(CC(C)C)cc3)nn(CN3CCOCC3)c2=S)cc1 (centres undefined)
- Activity (Rattus norvegicus [1]): 66.6%
- Time (Rattus norvegicus [2]): 5.15 s
- Activity (Rattus norvegicus [3]): 41.9%
- Time (Rattus norvegicus [4]): 5.91 s
- Time (Rattus norvegicus [5]): 7.12 s
- Activity (Rattus norvegicus [6]): 53%

Structure (SMILES): Cc1ccc(-[n+]2noc([O-])c2/C=N/n2c(C(C)c3ccc(CC(C)C)cc3)nn(CN3CCCCC3)c2=S)cc1 (centres undefined)
- Activity (Rattus norvegicus [1]): 54.1%
- Time (Rattus norvegicus [2]): 3.92 s
- Activity (Rattus norvegicus [3]): 39.1%
- Time (Rattus norvegicus [4]): 4.31 s
- Time (Rattus norvegicus [5]): 5.1 s
- Activity (Rattus norvegicus [6]): 46.9%

Structure (SMILES): Cc1ccc(-[n+]2noc([O-])c2/C=N/n2c(C(C)c3ccc(CC(C)C)cc3)nn(CN3CCN(C)CC3)c2=S)cc1 (centres undefined)
- Activity (Rattus norvegicus [1]): 56.2%
- Time (Rattus norvegicus [2]): 4.52 s
- Activity (Rattus norvegicus [3]): 36.5%
- Time (Rattus norvegicus [4]): 5.25 s
- Time (Rattus norvegicus [5]): 6.21 s
- Activity (Rattus norvegicus [6]): 48.7%

Structure (SMILES): Cc1ccc(-[n+]2noc([O-])c2/C=N/n2c(C(C)c3ccc(CC(C)C)cc3)nn(CN3CCN(c4ccccc4)CC3)c2=S)cc1 (centres undefined)
- Activity (Rattus norvegicus [1]): 40.2%
- Time (Rattus norvegicus [2]): 4.15 s
- Activity (Rattus norvegicus [3]): 31.5%
- Time (Rattus norvegicus [4]): 4.41 s
- Time (Rattus norvegicus [5]): 5.35 s
- Activity (Rattus norvegicus [6]): 35.9%

Structure (SMILES): COc1ccc(-[n+]2noc([O-])c2/C=N/n2c(C(C)c3ccc(CC(C)C)cc3)nn(CN3CCOCC3)c2=S)cc1 (centres undefined)
- Activity (Rattus norvegicus [1]): 65.8%
- Time (Rattus norvegicus [2]): 4.77 s
- Activity (Rattus norvegicus [3]): 49%
- Time (Rattus norvegicus [4]): 5.92 s
- Time (Rattus norvegicus [5]): 6.82 s
- Activity (Rattus norvegicus [6]): 57%

Structure (SMILES): COc1ccc(-[n+]2noc([O-])c2/C=N/n2c(C(C)c3ccc(CC(C)C)cc3)nn(CN3CCCCC3)c2=S)cc1 (centres undefined)
- Activity (Rattus norvegicus [1]): 56.2%
- Time (Rattus norvegicus [2]): 4.61 s
- Activity (Rattus norvegicus [3]): 42.7%
- Time (Rattus norvegicus [4]): 5.55 s
- Time (Rattus norvegicus [5]): 6.26 s
- Activity (Rattus norvegicus [6]): 48.6%

Structure (SMILES): CC(C)=CCN1CC[C@]2(C)c3cc(O)ccc3C[C@H]1[C@H]2C [(+)-PENTAZOCINE]
- Time (Rattus norvegicus [2]): 6.25 s
- Time (Rattus norvegicus [4]): 6.95 s
- Time (Rattus norvegicus [5]): 7.45 s

Structure (SMILES): COc1ccc2c(c1)c(CC(=O)O)c(C)n2C(=O)c1ccc(Cl)cc1 [INDOMETHACIN]
- Activity (Rattus norvegicus [1]): 70.1%
- Activity (Rattus norvegicus [3]): 58.1%
- Activity (Rattus norvegicus [6]): 65.8%
